Experimental data gathered from unrelated publications.
Protocols differ between the studies behind these lines.
Target: Citron Rho-interacting kinase (CIT, Homo sapiens, UniProt O14578)

O=C(c1ccc(Nc2nccc(-c3cc4ccccc4s3)n2)cc1)N1CCC(N2CCCC2)CC1  remaining binding (binding, competition with immobilised ligand; 1 µM): 57%
COc1cnc(Nc2cccc(S(N)(=O)=O)c2)nc1N1CCN(c2ccccc2)CC1  remaining binding (binding, competition with immobilised ligand; 1 µM): 100%
CNC(=O)c1ccc(Nc2ncc(C(F)(F)F)c(NCc3nccnc3N(C)S(C)(=O)=O)n2)cc1  remaining binding (cell-free assay, competition with immobilised ligand; 0.1 µM): 68%
N[C@@H]1CCN(c2nccc(-c3cnn4ncccc34)n2)C1  remaining binding (binding; 1 µM): 99%
CCOC(=O)c1cc2cc(-c3cc(C(=O)NCc4ccc(C(=O)O)cc4)nn3C)ccc2[nH]1  remaining binding (cell-free assay, competition with immobilised ligand; 0.1 µM): 100%
CN(C)c1ncc(F)c(-c2cnn3ncccc23)n1  remaining binding (binding; 1 µM): 100%
CCC(=O)N[C@H]1CC[C@@H](C(=O)N(C)c2ccc(-c3nc4ccccc4o3)cc2)C1  remaining binding (cell-free assay, competition with immobilised ligand; 1 µM): 99%
CN(C)c1nccc(-c2cnn3ncccc23)n1  remaining binding (binding; 1 µM): 86%
C[C@@H](c1cccc(C#N)c1)n1cc(Cl)cc(C(N)=O)c1=N  remaining binding (cell-free assay, competition with immobilised ligand; 1 µM): 100%
Nc1ncc2c(n1)-c1c([nH]c3ccc(C#CC4CC4)cc13)CCCC2  remaining binding (binding, competition with immobilised ligand; 1 µM): 88%
c1cnn2ncc(-c3ccnc(N4CCC45COC5)n3)c2c1  remaining binding (binding; 1 µM): 84%
O=C(NCC1CCOCC1)c1n[nH]cc1NC(=O)c1c(F)cccc1F  remaining binding (binding, competition with immobilised ligand; 1 µM): 100%
CNC(=O)[C@@H]1CC[C@@H](n2c(-c3ccc4cnccc4c3)nc3ccc(C(=O)NCc4cccc(C(N)=O)c4)cc32)C1  remaining binding (binding, competition with immobilised ligand; 1 µM): 100%
O=C(NCc1ncc(C(F)(F)F)cc1Cl)c1ccc2c(c1)C1(CCS(=O)(=O)CC1)[C@@H](C1CC1)N2S(=O)(=O)c1ccc(F)cc1  remaining binding (cell-free assay, competition with immobilised ligand; 1 µM): 84%
O=C(c1ccc(Nc2ncc(Cl)c(-c3ccc(Cl)s3)n2)cc1)N1CCC(N2CCCC2)CC1  remaining binding (binding, competition with immobilised ligand; 1 µM): 30%
CN(CCCC(F)(F)F)c1nccc(-c2cnn3ncccc23)n1  remaining binding (binding; 1 µM): 88%
c1ccc(N2CCN(Cc3nc4ccccc4[nH]3)CC2)nc1  remaining binding (binding, competition with immobilised ligand; 1 µM): 88%
C[C@H]1CCN(c2nccc(-c3cnn4ncccc34)n2)C1  remaining binding (binding; 1 µM): 69%
Cc1cnc(Nc2ccc(C(=O)N3CCC(N4CCCC4)CC3)cc2)nc1-c1cc2ccccc2s1  remaining binding (binding, competition with immobilised ligand; 1 µM): 65%
